ChEMBL document CHEMBL3286203, “Reactive oxygen species (ROS) inducible DNA cross-linking agents and their effect on cancer cells and normal lymphocytes” (J Med Chem, 2014)
Calls of active or inactive are those of the source. The calls are words filed in the database; no cut-off is given here.

Tests used:
[1] = system: SNB-19; assay: Cytotoxicity against human SNB19 cells assessed as growth inhibition at 10 uM after 48 hrs by SRB assay; type: functional, cell-based
Summary of the method: (§1)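 NCI-60 DTP human tumour line screen. Cells grown in RPMI 1640 with 5% fetal bovine serum and 2 mM L-glutamine, plated at 5000–40 000 cells/well according to doubling time. Single dose of 10 μM for 48 h at 37 °C, 5% CO2, 95% air, 100% humidity, two plates per line. Read-out is growth percent.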

[2] = system: SNB-75; assay: Cytotoxicity against human SNB75 cells assessed as growth inhibition at 10 uM after 48 hrs by SRB assay; type: functional, cell-based; summary of the method: as §1
[3] = system: SK-MEL-2; assay: Cytotoxicity against human SK-MEL-2 cells assessed as growth inhibition at 10 uM after 48 hrs by SRB assay; type: functional, cell-based
Summary of the method: (§2)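 Single-dose screen run by the NCI Developmental Therapeutics Program (NCI-60). Cells were grown in RPMI 1640 with 5% fetal bovine serum and 2 mM L-glutamine. They were plated at 5000–40 000 cells/well, depending on doubling time. Each line was run in two plates and exposed to 10 μM drug for 48 h at 37 °C, 5% CO2, 100% humidity. Read-out was growth percent.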

[4] = system: SK-MEL-5; assay: Cytotoxicity against human SK-MEL-5 cells assessed as growth inhibition at 10 uM after 48 hrs by SRB assay; type: functional, cell-based; summary of the method: as §2
[5] = system: OVCAR-3; assay: Cytotoxicity against human OVCAR3 cells assessed as growth inhibition at 10 uM after 48 hrs by SRB assay; type: functional, cell-based; summary of the method: as §2
[6] = system: OVCAR-5; assay: Cytotoxicity against human OVCAR5 cells assessed as growth inhibition at 10 uM after 48 hrs by SRB assay; type: functional, cell-based; summary of the method: as §2
[7] = system: NCI/ADR-RES; assay: Cytotoxicity against human NCI-ADR-RES cells assessed as growth inhibition at 10 uM after 48 hrs by SRB assay; type: functional, cell-based; summary of the method: as §2
[8] = system: A498; assay: Cytotoxicity against human A498 cells assessed as growth inhibition at 10 uM after 48 hrs by SRB assay; type: functional, cell-based
Summary of the method: (§3)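 NCI DTP 60-cell-line screen run at the NCI. Cells were grown in RPMI 1640 with 5% FBS and 2 mM L-glutamine. They were seeded at 5000–40 000 cells/well depending on doubling time and grown in two plates per line. Each was exposed to a single 10 μM dose for 48 h at 37 °C, 5% CO2, 95% air, 100% humidity. Read-out was percent growth.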

[9] = system: CAKI-1; assay: Cytotoxicity against human Caki1 cells assessed as growth inhibition at 10 uM after 48 hrs by SRB assay; type: functional, cell-based; summary of the method: as §3
[10] = system: TK-10; assay: Cytotoxicity against human TK10 cells assessed as growth inhibition at 10 uM after 48 hrs by SRB assay; type: functional, cell-based; summary of the method: as §1
[11] = system: PC-3; assay: Cytotoxicity against human PC3 cells assessed as growth inhibition at 10 uM after 48 hrs by SRB assay; type: functional, cell-based; summary of the method: as §2
[12] = system: DU-145; assay: Cytotoxicity against human DU145 cells assessed as growth inhibition at 10 uM after 48 hrs by SRB assay; type: functional, cell-based; summary of the method: as §3
[13] = system: MCF7; assay: Cytotoxicity against human MCF7 cells assessed as growth inhibition at 10 uM after 48 hrs by SRB assay; type: functional, cell-based; summary of the method: as §2
[14] = system: Hs-578T; assay: Cytotoxicity against human Hs578T cells assessed as growth inhibition at 10 uM after 48 hrs by SRB assay; type: functional, cell-based; summary of the method: as §3
[15] = system: T47D; assay: Cytotoxicity against human T47D cells assessed as growth inhibition at 10 uM after 48 hrs by SRB assay; type: functional, cell-based; summary of the method: as §1
[16] = system: HOP-62; assay: Cytotoxicity against human HOP62 cells after 48 hrs by SRB assay; type: functional; conditions: HOP-62, 48 h
Summary of the method: (§4)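 GI50 was determined in the NCI Developmental Therapeutics Program in vitro 60-line cancer screen. Tumour lines were maintained in RPMI 1640 containing 5% FBS and 2 mM L-glutamine. Cells were inoculated at 5000–40 000 cells/well according to each line's doubling time before drug exposure.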

[17] = system: SF-539; assay: Cytotoxicity against human SF539 cells after 48 hrs by SRB assay; type: functional; conditions: SF-539, 48 h
Summary of the method: (§5)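 GI50 from the NCI Developmental Therapeutics Program in vitro human tumor cell screen. Cell lines were maintained in RPMI 1640 with 5% fetal bovine serum and 2 mM L-glutamine. They were seeded at 5000–40 000 cells/well, depending on each line's doubling time, then exposed to drug for 48 h at 37 °C, 5% CO2.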

[18] = Cytotoxicity against human OVCAR4 cells after 48 hrs by SRB assay; type: functional; conditions: OVCAR-4, 48 h; summary of the method: as §5
[19] = Cytotoxicity against human OVCAR5 cells after 48 hrs by SRB assay; type: functional; conditions: OVCAR-5, 48 h; summary of the method: as §5
[20] = Cytotoxicity against human OVCAR8 cells after 48 hrs by SRB assay; type: functional; conditions: OVCAR-8, 48 h; summary of the method: as §5
[21] = system: MCF7; assay: Cytotoxicity against human MCF7 cells after 48 hrs by SRB assay; type: functional; conditions: MCF7, 48 h; summary of the method: as §4
[22] = system: NCI-H226; assay: Cytotoxicity against human NCI-H226 cells assessed as growth inhibition at 10 uM after 48 hrs by SRB assay; type: functional, cell-based; summary of the method: as §2
[23] = system: NCI-H322M; assay: Cytotoxicity against human NCI-H322M cells assessed as growth inhibition at 10 uM after 48 hrs by SRB assay; type: functional, cell-based; summary of the method: as §2
[24] = system: NCI-H460; assay: Cytotoxicity against human NCI-H460 cells assessed as growth inhibition at 10 uM after 48 hrs by SRB assay; type: functional, cell-based; summary of the method: as §2
[25] = system: COLO 205; assay: Cytotoxicity against human COLO205 cells assessed as growth inhibition at 10 uM after 48 hrs by SRB assay; type: functional, cell-based; summary of the method: as §3
[26] = system: HCT-15; assay: Cytotoxicity against human HCT15 cells assessed as growth inhibition at 10 uM after 48 hrs by SRB assay; type: functional, cell-based; summary of the method: as §3
[27] = system: SW-620; assay: Cytotoxicity against human SW620 cells assessed as growth inhibition at 10 uM after 48 hrs by SRB assay; type: functional, cell-based; summary of the method: as §1
[28] = system: SF-268; assay: Cytotoxicity against human SF268 cells assessed as growth inhibition at 10 uM after 48 hrs by SRB assay; type: functional, cell-based; summary of the method: as §2
[29] = Induction of [32P]-labeled 49-mer oligonucleotide duplex DNA 12 with GNC sequence at terminus (unknown origin) interstrand cross-linking at 1 mM after 16 hrs by PAGE
Summary of the method: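 32P-labelled 12a (1.0 μM) annealed with 1.5 equiv of 12b in 10 mM potassium phosphate pH 7 / 100 mM NaCl (65 °C for 3 min, then slow cooling). Duplex incubated with compound (final 1 μM–5 mM), with or without H2O2, in NaCl and potassium phosphate pH 8 at room temperature for 16 h. Quenched in formamide; 20% denaturing PAGE.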

[30] = system: A549; assay: Cytotoxicity against human A549 cells assessed as growth inhibition at 10 uM after 48 hrs by SRB assay; type: functional, cell-based; summary of the method: as §3
[31] = system: RPMI-8226; assay: Cytotoxicity against human RPMI8226 cells assessed as growth inhibition at 10 uM after 48 hrs by SRB assay; type: functional, cell-based; summary of the method: as §2
[32] = system: CCRF-CEM; assay: Cytotoxicity against human CCRF-CEM cells after 48 hrs by SRB assay; type: functional; summary of the method: as §4
[33] = system: HL-60(TB); assay: Cytotoxicity against human HL-60(TB) cells after 48 hrs by SRB assay; type: functional; conditions: HL-60, 48 h; summary of the method: as §4
[34] = system: A549; assay: Cytotoxicity against human A549 cells after 48 hrs by SRB assay; type: functional; conditions: A549, 48 h; summary of the method: as §4

Structure (SMILES) | growth inhibition (GI) [1] | growth inhibition (GI) [2] | growth inhibition (GI) [3] | growth inhibition (GI) [4] | growth inhibition (GI) [5] | growth inhibition (GI) [6] | growth inhibition (GI) [7] | growth inhibition (GI) [8] | growth inhibition (GI) [9] | growth inhibition (GI) [10] | growth inhibition (GI) [11] | growth inhibition (GI) [12] | growth inhibition (GI) [13] | growth inhibition (GI) [14] | growth inhibition (GI) [15] | growth inhibition (GI) [22] | growth inhibition (GI) [23] | growth inhibition (GI) [24] | growth inhibition (GI) [25] | growth inhibition (GI) [26] | other results
CC1(C)OB(c2ccc(N(CCCl)CCOS(C)(=O)=O)cc2)OC1(C)C | Active | Active | Active | Active | Active | Active | Active | Active | Active | Active | Active | Active | Active | Active | Active | Active | Active | Active | Active | Active | GI50 [16]: 8.85 µM; GI50 [17]: 4.83 µM; GI50 [18]: 13.9 µM; GI50 [19]: 22.9 µM; GI50 [20]: 8.2 µM; GI50 [21]: 4.44 µM; growth inhibition (GI) [27]: Active; growth inhibition (GI) [28]: Active; Activity [29]: inactive; growth inhibition (GI) [30]: Active; growth inhibition (GI) [31]: Active; GI50 [32]: 4.01 µM; GI50 [33]: 3.88 µM; GI50 [34]: 4.98 µM
CC1(C)OB(c2ccc(N(CCBr)CCOS(C)(=O)=O)cc2)OC1(C)C | Active | Active | Active | Active | Active | Active | Active | Active | Active | Active | Active | Active | Active | Active | Active | Active | Active | Active | Active | Active | growth inhibition (GI) [27]: Active; growth inhibition (GI) [28]: Active; Activity [29]: inactive; growth inhibition (GI) [30]: Active; growth inhibition (GI) [31]: Active
CC1(C)OB(c2ccc(N(CCBr)CCBr)cc2)OC1(C)C | Active | Active | Active | Active | Active | Active | Active | Active | Active | Active | Active | Active | Active | Active | Active | Active | Active | Active | Active | Active | growth inhibition (GI) [27]: Active; growth inhibition (GI) [28]: Active; Activity [29]: inactive; growth inhibition (GI) [30]: Active; growth inhibition (GI) [31]: Active
